Series [1] in a line: Safety index, ratio of IC50 for human MCF10A cells to EC50 for human SW620 cells. It is filed as toxicity, cell-based, SW-620. The settings on record: MCF10A cells versus SW620 cells, read-out: Ratio IC50/EC50. An outline of the steps: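 Safety index is the IC50 in the normal cells divided by the EC50 in the cancer cells. Both values come from MTT assays: cells in DMEM with 10% FBS, serum-starved 4 h, then exposed to compound across a 100nM-50µM dose range with 0.1% DMSO as vehicle control.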

For series [2], the system named is MCF7. As to the kind of experiment: Cell cycle arrest in human […] cells assessed as accumulation at G1 phase at 5 uM by propidium iodide staining by FACS analysis (reference value: 62.88%). It is filed as functional.
For series [3], the system named is Vero. As to the kind of experiment: Antiproliferative activity against african green monkey Vero cells after 24 hrs by MTT assay. It is filed as functional, cell-based. The following applies: Chlorocebus sabaeus. The essentials: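 MTT viability: cells seeded at 1×10^4 per well in DMEM with 10% FBS, left to adhere overnight, then serum-starved 4 h. Compounds were given at a range of doses, with 0.1% DMSO vehicle as control. EC50 was taken from dose-response curves spanning 100nM-50µM. Data are mean ± SEM from at least three independent experiments.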
On the technique in general: Tetrazolium assays rely on reduction of a dye to a coloured formazan, in cell work by metabolically active cells.

Series [4] deals with MCF7. As to the kind of experiment: Cell cycle arrest in human […] cells assessed as accumulation at subG1 phase at 7.5 uM by propidium iodide staining by FACS analysis (reference value: 0.1%). It is filed as functional. Background: Flow cytometry measures light scatter and fluorescence of single cells or particles in a stream.
Series [5] concerns MCF7. Briefly: Cell cycle arrest in human […] cells assessed as accumulation at subG1 phase at 2.5 uM by propidium iodide staining by FACS analysis (reference value: 0.1%). The class given is functional.
The target of series [6] is Mitogen-activated protein kinase; ERK1/ERK2 (Homo sapiens) (UniProt P27361+P28482). As to the kind of experiment: Inhibition of EGF-induced ERK1/2 phosphorylation in human MDA-MB-231 cells at 1 uM by ELISA. It is filed as cell-based.
Mitogen-activated protein kinase; ERK1/ERK2 (Homo sapiens), sequence (P27361 whole entry, looked up): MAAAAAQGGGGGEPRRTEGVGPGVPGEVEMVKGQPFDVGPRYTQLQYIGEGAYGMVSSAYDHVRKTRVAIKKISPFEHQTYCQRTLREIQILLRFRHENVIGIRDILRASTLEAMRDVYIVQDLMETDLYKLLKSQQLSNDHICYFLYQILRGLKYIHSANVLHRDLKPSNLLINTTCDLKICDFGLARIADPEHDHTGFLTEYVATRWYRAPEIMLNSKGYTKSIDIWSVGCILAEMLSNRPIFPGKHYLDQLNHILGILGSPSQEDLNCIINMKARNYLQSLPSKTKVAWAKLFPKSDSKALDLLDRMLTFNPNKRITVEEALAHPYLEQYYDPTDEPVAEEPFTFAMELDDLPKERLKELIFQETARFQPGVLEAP
Mitogen-activated protein kinase; ERK1/ERK2 (Homo sapiens), sequence (P28482 whole entry, looked up): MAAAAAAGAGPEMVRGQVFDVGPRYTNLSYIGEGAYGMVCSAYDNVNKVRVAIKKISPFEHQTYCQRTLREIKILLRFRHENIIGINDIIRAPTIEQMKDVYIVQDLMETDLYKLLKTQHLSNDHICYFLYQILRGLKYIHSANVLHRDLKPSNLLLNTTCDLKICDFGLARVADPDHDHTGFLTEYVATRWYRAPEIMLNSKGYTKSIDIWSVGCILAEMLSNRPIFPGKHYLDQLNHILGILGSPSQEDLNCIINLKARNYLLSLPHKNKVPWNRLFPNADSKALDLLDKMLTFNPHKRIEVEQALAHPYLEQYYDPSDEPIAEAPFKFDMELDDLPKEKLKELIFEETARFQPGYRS
In series [7] the test system is Mast/stem cell growth factor receptor Kit (Homo sapiens), P10721 [D816A]. Briefly: Inhibition of cKit D816A mutant (unknown origin) at 10 uM. The essentials: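 Cell-free kinase profiling was run as a standard 33P-ATP-based in vitro kinase assay.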
Series [8] addresses ETS domain-containing protein Elk-1 (Homo sapiens) (UniProt P19419). As to the kind of experiment: Inhibition of basal level ELK1 phosphorylation in human MDA-MB-231 cells at 1 uM by ELISA. The class given is cell-based.
For series [9], the system named is MDA-MB-231. As to the kind of experiment: Inhibition of IGF1 expression in human MDA-MB-231 cells at 5 uM by ELISA. The class given is functional, cell-based. (In general: An ELISA detects its analyte on a solid surface through an enzyme-linked reagent.)
The test system of series [10] is MDA-MB-231. Briefly: Inhibition of EGF-induced cell migration in human MDA-MB-231 cells assessed as decrease in number of cells toward free space at 1 uM after 24 hrs by wound healing assay. It is filed as functional, cell-based. The essentials:
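Confluent MDA-MB-231 monolayers scratch-wounded, washed and treated at 1μM in serum-free medium ± EGF (100ng/ml) for 24 h. Wound closure measured as distances in six random fields at 10×.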

For series [11], the target named is Plasminogen activator inhibitor 1 (Homo sapiens) (UniProt P05121). Briefly: Inhibition of basal level PAI-1 phosphorylation in human MDA-MB-231 cells at 1 uM by ELISA. It is filed as cell-based.
Plasminogen activator inhibitor 1 (Homo sapiens), sequence (P05121 whole entry): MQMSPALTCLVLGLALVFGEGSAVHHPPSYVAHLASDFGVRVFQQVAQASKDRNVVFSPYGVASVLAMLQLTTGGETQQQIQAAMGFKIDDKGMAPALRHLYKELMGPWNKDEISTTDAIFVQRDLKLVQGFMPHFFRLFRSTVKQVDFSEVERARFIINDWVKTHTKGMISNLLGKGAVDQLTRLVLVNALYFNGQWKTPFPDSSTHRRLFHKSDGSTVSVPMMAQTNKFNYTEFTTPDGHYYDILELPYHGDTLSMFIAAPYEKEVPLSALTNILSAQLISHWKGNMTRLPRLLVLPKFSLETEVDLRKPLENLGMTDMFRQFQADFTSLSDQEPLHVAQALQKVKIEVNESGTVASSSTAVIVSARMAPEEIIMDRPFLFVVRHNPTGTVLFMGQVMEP
The test system of series [12] is MDA-MB-231. As to the kind of experiment: Inhibition of TGF-betaR1 expression in human MDA-MB-231 cells at 1 uM after 24 hrs by qPCR analysis. The class given is functional, cell-based. An outline of the steps: (§1)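 Gene expression was measured by qPCR in MDA-MB-231 breast cancer cells treated with 1µM compound. GAPDH served as the housekeeping internal control.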

Series [13] concerns the target Epidermal growth factor receptor (Homo sapiens) (UniProt P00533). Briefly: Inhibition of EGF-induced EGFR phosphorylation at Tyr992 in human MCF7 cells at 1 uM by ELISA. The class given is cell-based.
The target in series [14] is cGMP-dependent 3',5'-cyclic phosphodiesterase (Homo sapiens) (UniProt O00408). Briefly: Inhibition of PDE2A3 (unknown origin) activity at 1 to 10 uM. An outline of the steps: (§2)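 Recombinant PDE isoform activity was read by fluorescence polarization. A binding reagent complexes with the nucleotide monophosphate that the phosphodiesterase generates from cAMP/cGMP, and this raises the polarization of the labelled substrate. Reference standards were PDE1A3 10µM IBMX, PDE2A3 1nM BAY 60-7550, PDE3CAT 1µM cilostazol, PDE4CAT rolipram, PDE5CAT 0.1µM sildenafil, PDE7A […], PDE8A1 10µM BRL-50481, PDE9A1 1µM SB 36216 and PDE11A1 dipyridamole.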
cGMP-dependent 3',5'-cyclic phosphodiesterase (Homo sapiens), sequence (O00408 whole entry, canonical isoform): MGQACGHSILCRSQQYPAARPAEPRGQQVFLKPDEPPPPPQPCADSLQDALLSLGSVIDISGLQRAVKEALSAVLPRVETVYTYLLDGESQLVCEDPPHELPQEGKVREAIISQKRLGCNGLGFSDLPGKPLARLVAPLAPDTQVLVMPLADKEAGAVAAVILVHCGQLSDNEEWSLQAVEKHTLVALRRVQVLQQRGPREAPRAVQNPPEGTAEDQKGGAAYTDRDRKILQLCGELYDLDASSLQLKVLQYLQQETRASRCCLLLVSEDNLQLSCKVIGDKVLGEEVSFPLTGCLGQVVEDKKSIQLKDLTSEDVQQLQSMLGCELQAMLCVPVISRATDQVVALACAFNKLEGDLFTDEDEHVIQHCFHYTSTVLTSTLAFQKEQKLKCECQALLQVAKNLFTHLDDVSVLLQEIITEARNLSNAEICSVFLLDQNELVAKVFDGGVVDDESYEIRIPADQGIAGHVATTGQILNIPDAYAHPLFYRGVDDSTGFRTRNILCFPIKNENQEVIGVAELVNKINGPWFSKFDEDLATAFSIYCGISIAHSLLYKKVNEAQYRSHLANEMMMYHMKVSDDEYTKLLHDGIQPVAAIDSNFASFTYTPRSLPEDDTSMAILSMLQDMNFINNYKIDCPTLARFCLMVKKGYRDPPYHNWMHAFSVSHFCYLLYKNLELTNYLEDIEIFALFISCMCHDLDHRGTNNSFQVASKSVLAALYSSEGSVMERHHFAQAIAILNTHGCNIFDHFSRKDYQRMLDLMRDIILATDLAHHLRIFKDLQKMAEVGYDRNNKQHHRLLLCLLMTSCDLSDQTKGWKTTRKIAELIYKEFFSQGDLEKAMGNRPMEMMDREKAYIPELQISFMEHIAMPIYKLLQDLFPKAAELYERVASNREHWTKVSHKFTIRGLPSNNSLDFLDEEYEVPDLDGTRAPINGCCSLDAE

Series [15] deals with Phosphodiesterase 4 (Homo sapiens) (UniProt P27815+Q08499+Q07343+Q08493). As to the kind of experiment: Inhibition of PDE4 CAT (unknown origin) activity at 1 to 10 uM. The class given is protein assay. An outline of the steps: as §2
In series [16] the target is Epidermal growth factor receptor (Homo sapiens) (UniProt P00533). As to the kind of experiment: Inhibition of EGF-induced EGFR2 phosphorylation in human MDA-MB-231 cells at 1 uM by ELISA. The class given is cell-based. An outline of the steps: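 MDA-MB-231 cells pretreated 1 h in serum-free medium, then EGF-stimulated for 15 min and lysed. Equal lysate protein (Bradford) assayed by ELISA kits for p-EGFR (Tyr1068, Tyr845, Tyr1173) and p-HER2. Absorbance read at 450 nm, normalized to total EGFR or HER2.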
Epidermal growth factor receptor (Homo sapiens), sequence (P00533 whole entry, canonical isoform): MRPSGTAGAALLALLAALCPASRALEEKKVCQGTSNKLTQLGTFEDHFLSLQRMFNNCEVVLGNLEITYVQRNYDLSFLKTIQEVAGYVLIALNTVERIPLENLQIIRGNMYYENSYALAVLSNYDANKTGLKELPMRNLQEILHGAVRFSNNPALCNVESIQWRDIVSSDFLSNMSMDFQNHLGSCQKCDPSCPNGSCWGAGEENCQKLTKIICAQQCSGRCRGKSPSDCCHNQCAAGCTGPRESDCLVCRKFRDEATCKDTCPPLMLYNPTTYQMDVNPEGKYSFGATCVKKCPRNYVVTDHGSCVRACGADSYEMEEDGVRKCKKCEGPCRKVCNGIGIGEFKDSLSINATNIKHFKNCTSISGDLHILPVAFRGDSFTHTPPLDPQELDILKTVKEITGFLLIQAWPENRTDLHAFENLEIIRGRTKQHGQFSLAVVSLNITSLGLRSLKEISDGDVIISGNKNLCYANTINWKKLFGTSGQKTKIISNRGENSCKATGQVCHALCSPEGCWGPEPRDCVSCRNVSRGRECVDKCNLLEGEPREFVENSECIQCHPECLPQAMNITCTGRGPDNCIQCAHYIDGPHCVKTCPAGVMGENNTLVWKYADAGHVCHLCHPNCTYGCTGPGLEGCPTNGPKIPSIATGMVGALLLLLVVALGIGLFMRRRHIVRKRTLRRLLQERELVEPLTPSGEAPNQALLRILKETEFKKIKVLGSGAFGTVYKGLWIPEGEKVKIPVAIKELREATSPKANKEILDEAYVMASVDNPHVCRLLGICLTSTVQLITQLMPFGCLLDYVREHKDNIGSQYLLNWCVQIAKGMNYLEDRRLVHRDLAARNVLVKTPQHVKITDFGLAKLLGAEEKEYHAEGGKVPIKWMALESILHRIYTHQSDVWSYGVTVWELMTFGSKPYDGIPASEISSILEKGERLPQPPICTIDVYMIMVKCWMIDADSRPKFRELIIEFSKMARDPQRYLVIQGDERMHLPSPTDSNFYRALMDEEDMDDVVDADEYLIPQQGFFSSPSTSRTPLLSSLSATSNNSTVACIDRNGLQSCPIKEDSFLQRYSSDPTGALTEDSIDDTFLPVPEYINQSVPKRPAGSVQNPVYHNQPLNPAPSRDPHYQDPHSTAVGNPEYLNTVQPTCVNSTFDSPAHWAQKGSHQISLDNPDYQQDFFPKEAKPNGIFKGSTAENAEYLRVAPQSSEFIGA

The target in series [17] is Signal transducer and activator of transcription 3 (Homo sapiens) (UniProt P40763). As to the kind of experiment: Inhibition of basal level STAT3 phosphorylation in human MCF7 cells at 1 uM by ELISA. It is filed as cell-based.
Signal transducer and activator of transcription 3 (Homo sapiens), sequence (P40763 whole entry): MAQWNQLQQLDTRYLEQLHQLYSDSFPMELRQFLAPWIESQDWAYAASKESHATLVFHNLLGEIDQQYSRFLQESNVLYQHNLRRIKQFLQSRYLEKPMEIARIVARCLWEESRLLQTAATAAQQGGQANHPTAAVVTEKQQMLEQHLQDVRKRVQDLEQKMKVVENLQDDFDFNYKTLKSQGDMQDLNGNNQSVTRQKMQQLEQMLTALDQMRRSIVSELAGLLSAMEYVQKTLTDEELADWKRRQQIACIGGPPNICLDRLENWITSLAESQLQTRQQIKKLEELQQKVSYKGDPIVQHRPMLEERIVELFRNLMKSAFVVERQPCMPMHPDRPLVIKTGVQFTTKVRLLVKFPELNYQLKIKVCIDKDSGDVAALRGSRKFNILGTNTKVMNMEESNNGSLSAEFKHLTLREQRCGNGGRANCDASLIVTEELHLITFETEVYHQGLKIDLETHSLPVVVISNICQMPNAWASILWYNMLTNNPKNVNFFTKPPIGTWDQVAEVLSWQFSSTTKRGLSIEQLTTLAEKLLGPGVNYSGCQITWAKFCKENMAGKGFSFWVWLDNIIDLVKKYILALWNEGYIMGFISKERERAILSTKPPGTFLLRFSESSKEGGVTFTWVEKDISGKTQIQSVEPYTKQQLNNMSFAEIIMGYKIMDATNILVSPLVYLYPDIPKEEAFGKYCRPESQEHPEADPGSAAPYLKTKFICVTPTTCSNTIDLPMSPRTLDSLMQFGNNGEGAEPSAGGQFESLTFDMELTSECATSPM
In series [18] the test system is MDA-MB-231. As to the kind of experiment: Inhibition of EGF expression in human MDA-MB-231 cells at 5 uM by ELISA. It is filed as functional, cell-based.
Series [19] concerns MCF7. Briefly: Antitumor activity against human MCF7 cells xenografted in NIH-3 mouse assessed as reduction in PCNA level in tumor at 16 mg/kg, po for 25 days by Western blot analysis. The class given is functional, organism-based. Further details: dose 16 mg/kg.
For series [20], the system named is MDA-MB-231. As to the kind of experiment: Inhibition of VEGF-A expression in human MDA-MB-231 cells at 1 uM after 24 hrs by qPCR analysis. The class given is functional, cell-based. An outline of the steps: as §1
Series [21] relates to MCF7. Briefly: Cytotoxicity against human […] cells assessed as cell viability at 5 uM by MTT assay in presence of z-LEHD-FMK caspase-9 inhibitor. The class given is functional, cell-based. An outline of the steps:
(§3)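 Cells seeded 1×10^4/well in DMEM with 10% FBS, adhered overnight, serum-starved 4 h; pre-incubated 2 h with Z-IETD-FMK or Z-LEHD-FMK (10µM each), then 5μM compound for a further 24 h; viability by MTT.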

The test system of series [22] is MDA-MB-231. Briefly: Antiproliferative activity against human […] cells assessed as absence of growth recovery treated > 5 uM for 24 hrs followed by maintained in drug free medium for 72 hrs by MTT assay. It is filed as functional, cell-based.
The test system of series [23] is MDA-MB-231. Briefly: Cytotoxicity against human […] cells assessed as cell viability at 5 uM by MTT assay in presence of z-IETD-FMK caspase-8 inhibitor. It is filed as functional, cell-based. The essentials: as §3
For series [24], the target named is Epidermal growth factor receptor (Homo sapiens) (UniProt P00533). Briefly: Inhibition of EGF-induced EGFR phosphorylation at Tyr1068 in human MCF7 cells at 0.5 uM by ELISA. It is filed as cell-based.
Series [25] concerns the target Plasminogen activator inhibitor 1 (Homo sapiens) (UniProt P05121). As to the kind of experiment: Inhibition of EGF-induced […] PAI-1 in human MDA-MB-231 cells at 1 uM by ELISA. It is filed as cell-based. An outline of the steps:
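MDA-MB-231 cells treated at 1µM for 24 h with or without EGF. PAI-1 in conditioned medium measured by ELISA.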

The text below walks through data of ChEMBL document CHEMBL3352791, “Thioaryl naphthylmethanone oxime ether analogs as novel anticancer agents” (J Med Chem, 2014).

pIC50: −log10 of the molar value. Activity calls are given as the source filed them. No cut-off for these calls is given here.

ETS domain-containing protein Elk-1 (Homo sapiens), sequence (P19419 whole entry, the tested form may be a part): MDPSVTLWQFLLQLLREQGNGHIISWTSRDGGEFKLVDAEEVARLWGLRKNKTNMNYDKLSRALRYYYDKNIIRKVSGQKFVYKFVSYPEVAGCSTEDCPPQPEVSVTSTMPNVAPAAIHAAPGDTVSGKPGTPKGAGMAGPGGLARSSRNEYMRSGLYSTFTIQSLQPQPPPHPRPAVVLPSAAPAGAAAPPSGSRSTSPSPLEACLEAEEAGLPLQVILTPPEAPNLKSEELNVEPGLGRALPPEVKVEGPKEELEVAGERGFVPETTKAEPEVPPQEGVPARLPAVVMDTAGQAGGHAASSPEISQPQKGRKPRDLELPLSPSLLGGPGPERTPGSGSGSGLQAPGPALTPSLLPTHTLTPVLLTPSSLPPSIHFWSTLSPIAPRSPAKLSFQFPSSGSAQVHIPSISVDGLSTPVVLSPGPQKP

A word on the pIC50: it is the negative decadic logarithm of the IC50, by convention in mol/L. On to `CCN(CC)CCO/N=C(\c1ccc(SC)cc1)c1cccc2ccccc12.O=C(O)C(=O)O`, for which the selectivity ratio in series [1] is 2.2. For the same compound, the Activity in series [2] came out at 74.66%; in series [4], 0.4%; in [5], 0.4%. Also, the pIC50 in series [3] is less than 4.60.

As to `CCN(CC)CCO/N=C(\c1ccc(SC)cc1)c1cccc2ccccc12`, the inhibition result in series [6], in series [8], in series [10], in [11], in [13] and in series [16] was “Active” throughout. In addition, the inhibition entry in series [18], in series [19], in series [20], in [24] and in series [25] was “Active” throughout. In addition, the inhibition result in [7], in series [9], in [12], in series [14], in [15] and in series [17] was “inactive” throughout. Also, the result in series [21] and in series [23] was inactive. In addition, the result in series [22] was Active.
